Measurements reported in ChEMBL document CHEMBL4002589, “Tri- and Tetrasubstituted Pyridinylimidazoles as Covalent Inhibitors of c-Jun N-Terminal Kinase 3” (J Med Chem, 2017).

How the values were obtained:
[1] = biological target: Casein kinase I isoform gamma-3 (Homo sapiens) (UniProt Q9Y6M4); experiment: Inhibition of CK1 gamma3 (unknown origin) assessed as residual activity at 1 uM relative to control
In short: (§1)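 Each inhibitor is tested at a single concentration, 1 µM or 0.5 µM depending on the compound. Results are reported as residual kinase activity.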

[2] = biological target: T1, Dual specificity mitogen-activated protein kinase kinase 7 (Homo sapiens) (UniProt O14733); experiment: Inhibition of full length human GST-HIS tagged MKK7 expressed in Sf9 cells assessed as residual activity at 1 uM relative to control; in short: as §1
T1 sequence (whole entry): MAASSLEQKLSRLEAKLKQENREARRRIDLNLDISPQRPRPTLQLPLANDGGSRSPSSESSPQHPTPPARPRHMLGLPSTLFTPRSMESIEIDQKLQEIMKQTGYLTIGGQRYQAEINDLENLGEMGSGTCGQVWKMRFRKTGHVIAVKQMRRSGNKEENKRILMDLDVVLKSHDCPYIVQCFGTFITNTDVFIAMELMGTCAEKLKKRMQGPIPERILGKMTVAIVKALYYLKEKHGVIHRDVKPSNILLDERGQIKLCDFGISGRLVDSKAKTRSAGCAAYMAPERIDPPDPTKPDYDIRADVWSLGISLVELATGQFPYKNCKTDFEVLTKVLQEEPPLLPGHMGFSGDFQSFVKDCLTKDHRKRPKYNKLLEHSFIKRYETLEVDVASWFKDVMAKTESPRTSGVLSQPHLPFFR

[3] = biological target: Mitogen-activated protein kinase 14 (Homo sapiens, UniProt Q16539); experiment: Inhibition of GST-His tagged human p38alpha expressed in Escherichia coli assessed as reduction in ATF2 phosphorylation measured after 60 mins by ELISA
In short: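 ELISA kinase assays run in parallel for JNK3 and p38α, with 60 min incubation. IC50 values are the mean of three experiments.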

[4] = biological target: T2, Serine/threonine-protein kinase D3 (Homo sapiens) (UniProt O94806); experiment: Inhibition of human PKC-nu (3 to 890 residues) expressed in Sf9 cells assessed as residual activity at 1 uM relative to control; in short: as §1
T2 sequence (whole entry): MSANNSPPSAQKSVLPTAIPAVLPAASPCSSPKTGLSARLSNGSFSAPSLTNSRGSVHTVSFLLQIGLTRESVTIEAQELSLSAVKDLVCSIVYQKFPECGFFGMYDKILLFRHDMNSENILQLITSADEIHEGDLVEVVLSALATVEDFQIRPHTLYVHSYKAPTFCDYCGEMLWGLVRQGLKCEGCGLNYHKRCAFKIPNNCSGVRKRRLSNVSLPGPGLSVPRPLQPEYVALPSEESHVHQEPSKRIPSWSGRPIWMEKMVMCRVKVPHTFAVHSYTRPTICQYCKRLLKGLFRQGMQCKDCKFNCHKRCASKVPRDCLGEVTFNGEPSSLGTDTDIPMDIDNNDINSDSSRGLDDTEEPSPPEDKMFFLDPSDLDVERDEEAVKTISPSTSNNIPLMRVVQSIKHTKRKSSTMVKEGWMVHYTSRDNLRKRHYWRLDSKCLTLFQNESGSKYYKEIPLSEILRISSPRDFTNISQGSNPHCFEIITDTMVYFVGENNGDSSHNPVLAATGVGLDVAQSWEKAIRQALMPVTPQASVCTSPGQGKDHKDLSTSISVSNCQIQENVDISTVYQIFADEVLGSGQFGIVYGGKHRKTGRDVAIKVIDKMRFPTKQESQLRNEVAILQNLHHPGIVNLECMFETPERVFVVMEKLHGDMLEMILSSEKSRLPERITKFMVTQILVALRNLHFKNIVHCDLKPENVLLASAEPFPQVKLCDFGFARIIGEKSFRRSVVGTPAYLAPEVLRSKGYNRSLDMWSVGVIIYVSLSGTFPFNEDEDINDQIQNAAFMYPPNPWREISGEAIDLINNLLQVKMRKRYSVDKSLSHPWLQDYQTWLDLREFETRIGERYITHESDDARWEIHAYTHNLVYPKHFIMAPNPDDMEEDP

[5] = biological target: Mitogen-activated protein kinase kinase kinase 10 (Homo sapiens) (UniProt Q02779); experiment: Inhibition of MAP3K10 (unknown origin) assessed as residual activity at 1 uM relative to control; in short: as §1
[6] = biological target: Mitogen-activated protein kinase kinase kinase 20 (Homo sapiens) (UniProt Q9NYL2); experiment: Inhibition of ZAK (unknown origin) assessed as residual activity at 1 uM relative to control; in short: as §1
[7] = biological target: Mitogen-activated protein kinase 10 (Homo sapiens, UniProt P53779); experiment: Inhibition of recombinant 6x-His-tagged JNK3 (39 to 402 residues) (unknown origin) expressed in Escherichia coli BL21(DE3) assessed as reduction in ATF2 phosphorylation measured after 50 mins by ELISA
[8] = biological target: Dual specificity protein kinase CLK4 (Homo sapiens) (UniProt Q9HAZ1); experiment: Inhibition of CLK4 (unknown origin) assessed as residual activity at 1 uM relative to control; in short: as §1
[9] = biological target: Casein kinase I isoform gamma-2 (Homo sapiens) (UniProt P78368); experiment: Inhibition of CK1 gamma2 (unknown origin) assessed as residual activity at 1 uM relative to control; in short: as §1
[10] = biological target: Mitogen-activated protein kinase kinase kinase 11 (Homo sapiens) (UniProt Q16584); experiment: Inhibition of MAP3K11 (unknown origin) assessed as residual activity at 1 uM relative to control; in short: as §1
[11] = biological target: Serine/threonine-protein kinase 16 (Homo sapiens) (UniProt O75716); experiment: Inhibition of full length human GST-tagged TSF1 expressed in Sf9 cells assessed as residual activity at 1 uM relative to control; in short: as §1
[12] = biological target: T3, Serine/threonine-protein kinase Sgk1 (Homo sapiens) (UniProt O00141); experiment: Inhibition of full length human GST-tagged SGK1 expressed in Sf9 cells assessed as residual activity at 1 uM relative to control; in short: as §1
T3 sequence (whole entry): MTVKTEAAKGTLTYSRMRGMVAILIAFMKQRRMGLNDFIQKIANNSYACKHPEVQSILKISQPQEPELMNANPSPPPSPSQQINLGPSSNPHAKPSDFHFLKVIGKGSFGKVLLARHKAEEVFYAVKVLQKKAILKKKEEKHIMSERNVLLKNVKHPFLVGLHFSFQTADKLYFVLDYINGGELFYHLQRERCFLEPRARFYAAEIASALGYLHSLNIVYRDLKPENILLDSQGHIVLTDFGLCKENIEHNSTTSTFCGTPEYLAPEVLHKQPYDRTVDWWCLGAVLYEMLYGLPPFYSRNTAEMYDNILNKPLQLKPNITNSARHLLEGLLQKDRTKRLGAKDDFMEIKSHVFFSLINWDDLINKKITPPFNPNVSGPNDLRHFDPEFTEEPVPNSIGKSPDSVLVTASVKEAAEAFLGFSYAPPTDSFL

Casein kinase I isoform gamma-2 (Homo sapiens), sequence (P78368 whole entry, looked up, canonical isoform): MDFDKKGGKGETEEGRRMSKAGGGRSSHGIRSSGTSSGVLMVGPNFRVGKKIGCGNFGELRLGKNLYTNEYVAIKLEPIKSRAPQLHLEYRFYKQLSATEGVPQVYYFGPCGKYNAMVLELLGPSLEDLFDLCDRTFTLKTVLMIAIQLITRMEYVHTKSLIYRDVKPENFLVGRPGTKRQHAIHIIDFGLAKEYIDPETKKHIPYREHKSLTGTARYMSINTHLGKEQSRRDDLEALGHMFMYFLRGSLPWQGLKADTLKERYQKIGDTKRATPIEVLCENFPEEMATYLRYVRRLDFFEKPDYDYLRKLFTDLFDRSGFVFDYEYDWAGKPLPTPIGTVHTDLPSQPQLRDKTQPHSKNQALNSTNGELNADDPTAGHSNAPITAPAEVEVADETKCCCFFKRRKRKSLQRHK
Mitogen-activated protein kinase 10, sequence (P53779 whole entry, the tested form may be a part): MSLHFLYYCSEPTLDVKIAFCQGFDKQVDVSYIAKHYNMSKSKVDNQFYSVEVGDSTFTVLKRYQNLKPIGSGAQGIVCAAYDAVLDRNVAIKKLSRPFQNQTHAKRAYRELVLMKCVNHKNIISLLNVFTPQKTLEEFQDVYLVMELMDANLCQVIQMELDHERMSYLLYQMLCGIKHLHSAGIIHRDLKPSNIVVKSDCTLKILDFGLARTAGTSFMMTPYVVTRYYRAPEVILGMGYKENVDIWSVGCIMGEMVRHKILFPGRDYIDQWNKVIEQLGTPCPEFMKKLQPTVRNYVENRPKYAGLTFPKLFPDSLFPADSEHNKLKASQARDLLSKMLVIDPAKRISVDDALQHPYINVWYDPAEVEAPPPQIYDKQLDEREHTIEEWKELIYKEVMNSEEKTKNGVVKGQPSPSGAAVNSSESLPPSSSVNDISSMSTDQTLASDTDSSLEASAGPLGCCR
Mitogen-activated protein kinase 14, sequence (Q16539 whole entry): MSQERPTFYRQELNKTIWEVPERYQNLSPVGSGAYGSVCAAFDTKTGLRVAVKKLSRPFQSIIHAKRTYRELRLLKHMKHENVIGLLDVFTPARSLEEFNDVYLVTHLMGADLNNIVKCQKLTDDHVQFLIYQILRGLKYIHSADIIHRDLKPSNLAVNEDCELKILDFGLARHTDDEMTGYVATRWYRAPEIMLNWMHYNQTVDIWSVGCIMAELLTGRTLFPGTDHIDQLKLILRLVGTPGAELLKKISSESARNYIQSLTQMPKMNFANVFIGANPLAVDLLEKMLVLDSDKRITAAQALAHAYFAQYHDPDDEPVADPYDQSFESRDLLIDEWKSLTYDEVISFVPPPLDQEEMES
Casein kinase I isoform gamma-3 (Homo sapiens), sequence (Q9Y6M4 whole entry, looked up, canonical isoform): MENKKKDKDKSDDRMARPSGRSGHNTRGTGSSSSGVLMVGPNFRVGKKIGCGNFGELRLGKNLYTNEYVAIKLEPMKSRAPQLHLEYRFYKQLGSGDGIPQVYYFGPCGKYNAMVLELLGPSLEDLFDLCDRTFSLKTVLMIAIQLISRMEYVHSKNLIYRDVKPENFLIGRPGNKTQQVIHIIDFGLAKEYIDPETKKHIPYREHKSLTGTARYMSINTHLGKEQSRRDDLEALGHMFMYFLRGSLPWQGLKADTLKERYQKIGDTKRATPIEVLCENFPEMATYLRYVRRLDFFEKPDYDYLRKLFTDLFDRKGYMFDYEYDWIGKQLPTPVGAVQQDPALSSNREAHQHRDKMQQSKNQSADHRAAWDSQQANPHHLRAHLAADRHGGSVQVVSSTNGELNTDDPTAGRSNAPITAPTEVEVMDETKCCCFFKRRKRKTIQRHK
Dual specificity protein kinase CLK4 (Homo sapiens), sequence (Q9HAZ1 whole entry, looked up, canonical isoform): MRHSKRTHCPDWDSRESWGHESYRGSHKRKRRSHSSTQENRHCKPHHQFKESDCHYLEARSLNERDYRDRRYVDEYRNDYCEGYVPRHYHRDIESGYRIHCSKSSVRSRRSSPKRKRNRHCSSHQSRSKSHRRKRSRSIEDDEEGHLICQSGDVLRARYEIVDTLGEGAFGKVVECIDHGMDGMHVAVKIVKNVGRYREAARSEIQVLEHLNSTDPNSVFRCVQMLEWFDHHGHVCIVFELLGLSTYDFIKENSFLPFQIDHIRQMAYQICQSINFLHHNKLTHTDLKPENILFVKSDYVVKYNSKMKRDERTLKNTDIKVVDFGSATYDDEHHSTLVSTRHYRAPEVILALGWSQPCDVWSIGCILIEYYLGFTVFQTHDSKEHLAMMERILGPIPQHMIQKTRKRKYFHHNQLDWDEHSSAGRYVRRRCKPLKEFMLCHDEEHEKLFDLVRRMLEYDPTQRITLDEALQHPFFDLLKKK
Mitogen-activated protein kinase kinase kinase 11 (Homo sapiens), sequence (Q16584 whole entry, looked up): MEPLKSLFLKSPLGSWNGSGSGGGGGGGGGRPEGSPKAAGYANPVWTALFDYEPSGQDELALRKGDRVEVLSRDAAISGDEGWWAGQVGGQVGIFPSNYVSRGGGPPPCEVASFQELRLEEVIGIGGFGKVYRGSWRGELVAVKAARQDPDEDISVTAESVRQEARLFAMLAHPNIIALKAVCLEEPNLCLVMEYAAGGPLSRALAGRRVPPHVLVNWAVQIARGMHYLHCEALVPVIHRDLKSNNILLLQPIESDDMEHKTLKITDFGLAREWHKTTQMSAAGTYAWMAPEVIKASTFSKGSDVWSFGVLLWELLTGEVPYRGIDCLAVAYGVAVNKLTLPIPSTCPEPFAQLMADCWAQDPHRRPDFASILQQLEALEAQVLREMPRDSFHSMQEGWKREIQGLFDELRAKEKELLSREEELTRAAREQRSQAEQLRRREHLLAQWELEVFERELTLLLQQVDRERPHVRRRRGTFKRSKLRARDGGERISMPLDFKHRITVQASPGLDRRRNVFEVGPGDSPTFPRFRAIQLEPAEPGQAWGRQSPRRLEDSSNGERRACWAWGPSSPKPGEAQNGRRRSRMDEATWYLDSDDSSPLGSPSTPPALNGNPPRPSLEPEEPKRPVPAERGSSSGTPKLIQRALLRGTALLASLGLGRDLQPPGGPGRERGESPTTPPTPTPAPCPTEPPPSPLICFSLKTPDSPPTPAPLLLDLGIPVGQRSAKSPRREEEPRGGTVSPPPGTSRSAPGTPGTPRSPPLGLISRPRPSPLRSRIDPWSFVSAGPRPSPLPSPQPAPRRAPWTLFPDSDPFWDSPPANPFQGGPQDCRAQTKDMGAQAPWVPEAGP
Mitogen-activated protein kinase kinase kinase 10 (Homo sapiens), sequence (Q02779 whole entry, looked up): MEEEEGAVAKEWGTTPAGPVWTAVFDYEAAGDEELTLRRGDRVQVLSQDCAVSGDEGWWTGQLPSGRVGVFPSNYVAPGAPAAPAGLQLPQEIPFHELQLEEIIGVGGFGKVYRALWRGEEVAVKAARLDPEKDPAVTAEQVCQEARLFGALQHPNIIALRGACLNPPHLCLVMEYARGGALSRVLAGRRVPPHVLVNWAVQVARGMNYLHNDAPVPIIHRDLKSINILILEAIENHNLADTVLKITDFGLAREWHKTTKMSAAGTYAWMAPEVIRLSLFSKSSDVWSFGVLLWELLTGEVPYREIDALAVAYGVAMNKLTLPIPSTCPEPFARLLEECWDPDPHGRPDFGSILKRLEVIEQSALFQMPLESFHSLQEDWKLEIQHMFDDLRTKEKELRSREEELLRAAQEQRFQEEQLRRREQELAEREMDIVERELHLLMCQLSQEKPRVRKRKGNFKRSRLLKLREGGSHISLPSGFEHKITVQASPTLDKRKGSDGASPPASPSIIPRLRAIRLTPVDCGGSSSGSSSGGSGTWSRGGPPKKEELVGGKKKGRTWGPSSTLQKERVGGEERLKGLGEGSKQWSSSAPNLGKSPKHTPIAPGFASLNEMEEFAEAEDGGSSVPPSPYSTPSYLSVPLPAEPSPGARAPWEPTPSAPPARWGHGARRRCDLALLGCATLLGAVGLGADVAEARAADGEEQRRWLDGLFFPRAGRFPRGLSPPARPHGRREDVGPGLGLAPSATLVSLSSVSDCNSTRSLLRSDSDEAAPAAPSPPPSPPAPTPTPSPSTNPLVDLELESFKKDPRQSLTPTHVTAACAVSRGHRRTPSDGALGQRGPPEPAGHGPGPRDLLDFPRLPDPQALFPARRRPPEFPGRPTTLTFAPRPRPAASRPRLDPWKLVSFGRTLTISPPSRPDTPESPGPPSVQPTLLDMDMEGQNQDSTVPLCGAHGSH
Serine/threonine-protein kinase 16 (Homo sapiens), sequence (O75716 whole entry): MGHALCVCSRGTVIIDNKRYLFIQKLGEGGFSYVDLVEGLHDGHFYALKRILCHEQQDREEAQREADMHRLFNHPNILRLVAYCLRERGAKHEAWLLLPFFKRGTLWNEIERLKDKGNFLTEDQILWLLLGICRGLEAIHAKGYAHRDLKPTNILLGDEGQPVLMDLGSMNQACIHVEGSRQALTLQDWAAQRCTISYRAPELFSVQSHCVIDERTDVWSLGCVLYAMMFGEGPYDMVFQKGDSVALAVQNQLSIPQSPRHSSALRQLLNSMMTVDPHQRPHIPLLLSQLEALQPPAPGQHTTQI

C=CC(=O)Nc1cccc(C(=O)Nc2ccc(Nc3cc(-c4[nH]c(SC)nc4C)ccn3)cc2)c1
Activity [1]: 10 to 29% | Activity [2]: 10 to 29% | IC50 [3]: 1950 nM | Activity [4]: 10 to 29% | Activity [5]: 10 to 29% | Activity [6]: 10 to 29% | IC50 [7]: 2 nM | Activity [8]: 10 to 29% | Activity [9]: 10 to 29% | Activity [10]: 10 to 29% | Activity [11]: 10 to 29% | Activity [12]: 10 to 29%
